In brackets after ≈: the same amount, converted by molar mass. Activity calls are given as the source filed them. The rule behind the calls is not given here.
What was measured:
Bacillus cereus = assay: Antibacterial activity against Bacillus cereus ATCC 11778 after 24 hrs by two fold dilution assay; assay type: functional; conditions: ATCC 11778, 24 h
Outline: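 Broth macro-dilution per CLSI in cation-adjusted Mueller-Hinton broth; compounds dissolved in DMF, diluted in PBS to 1000 µg/mL stock, then serial 2-fold dilutions in CA-MHB in tubes. Inoculum from 18-20 h TSA colonies (direct colony suspension), adjusted to about 5× 10^5 CFU/mL. MIC read after 24 h at 35 °C as lowest concentration with no visible growth; biological replicates.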

Staphylococcus aureus [1] = assay: Antibacterial activity against methicillin-resistant Staphylococcus aureus DM 21455 after 24 hrs by two fold dilution assay; assay type: functional; conditions: DM 21455, 24 h
Outline: (§1)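 CLSI broth macrodilution in cation-adjusted Mueller-Hinton broth. Compounds were dissolved in DMF and diluted in PBS to a 1000 µg/mL stock, then serially 2-fold diluted in CA-MHB. The inoculum came from colonies on 18-20 h TSA plates (direct colony suspension), adjusted to ~5×10^5 CFU/mL. Incubation was 24 h at 35 °C. MIC is the lowest concentration with no visible growth versus control. Biological replicates.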

Staphylococcus aureus [2] = assay: Antibacterial activity against Staphylococcus aureus DM 4001R after 24 hrs by two fold dilution assay; assay type: functional; outline: as §1
Staphylococcus aureus [3] = assay: Antibacterial activity against methicillin-resistant Staphylococcus aureus DM 9808R after 24 hrs by two fold dilution assay; assay type: functional; outline: as §1
Lipid bilayer [4] = assay: Induction of membrane damage in DOPE/DOPG large unilamellar vesicles assessed as calcein leakage at compound to lipid ratio of 1:16 after 1 hr by fluorescence assay relative to control
Outline: (§2)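 100 nm calcein-loaded LUVs made by film hydration; lipid content set by total phosphorus assay. DOPC/cholesterol (3:1, w/w) mimics mammalian and DOPE/DOPG (3:1, w/w) bacterial membranes. Compound in DMF added at lipid-to-compound ratio 16 (6.25 µM compound), final DMF limited to 0.5%. Fluorescence monitored at ex 490/em 520 nm for 1 hour; replicated.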

Staphylococcus aureus [5] = assay: Disruption of membrane in Staphylococcus aureus isolate DM4001R assessed as increase in ATP leakage at 4 times MIC after 1 hr by ATP bioluminescent assay relative to control; assay type: functional
Outline: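 S. aureus DM4001 grown to exponential phase, washed three times in 20 mM PBS (pH 7), resuspended to OD600 0.2. Compound added, suspensions held 1 hour at 37 °C, then centrifuged. Supernatant mixed with luciferase/luciferin enzyme mix; extracellular ATP quantified by luminescence. Replicated.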

Staphylococcus aureus [6] = assay: Disruption of cytoplasmic membrane in Staphylococcus aureus isolate DM4001R at 2 times MIC after 3000 secs by SYTOX green dye based fluorescence assay; assay type: functional
Outline: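 Clinical S. aureus isolate DM4001R incubated with SYTOX Green plus compound; membrane permeabilization read as increased fluorescence intensity. Measurements replicated.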

Lipid bilayer [7] = assay: Induction of membrane damage in DOPC/cholesterol large unilamellar vesicles assessed as calcein leakage at compound to lipid ratio of 1:16 after 1 hr by fluorescence assay relative to control; outline: as §2
Staphylococcus aureus [8] = assay: Antibacterial activity against Staphylococcus aureus ATCC 29213 infected in C57BL6 mouse cornea assessed as decrease in number of viable bacteria at 0.5% administered topically at 2 hrs interval for 4 times starting on day 1 post infection measured post last dose relative to control; assay type: functional

Row | SMILES | MIC (Bacillus cereus) [µg/mL] | MIC (Staphylococcus aureus [1]) [µg/mL] | MIC (Staphylococcus aureus [2]) [µg/mL] | MIC (Staphylococcus aureus [3]) [µg/mL] | Activity (Lipid bilayer [4]) [%] | Activity (Staphylococcus aureus [5]) [%] | Activity (Staphylococcus aureus [6]) | Activity (Lipid bilayer [7]) [%] | Activity (Staphylococcus aureus [8]) [%]
1 | CC(C)=CCOc1cc(OCC(=O)NCCCN(C)C)c2c(=O)c3c(OCC(=O)NCCCN(C)C)cc(OCC=C(C)C)cc3oc2c1 | 12.5 (≈ 18.4 µM) | 6.25 (≈ 9.18 µM) | 6.25 (≈ 9.18 µM) | 12.5 (≈ 18.4 µM) | – | – | – | – | –
2 | CCCOc1cc(OCC(=O)N[C@@H](CCCNC(=N)N)C(=O)OC)c2c(=O)c3c(OCC(=O)N[C@@H](CCCNC(=N)N)C(=O)OC)cc(OCCC)cc3oc2c1 | 25 (≈ 31.2 µM) | 12.5 (≈ 15.6 µM) | 12.5 (≈ 15.6 µM) | 12.5 (≈ 15.6 µM) | – | – | – | – | –
3 | COC(=O)[C@H](CCCCN)NC(=O)COc1cc(OCC=C(C)C)cc2oc3cc(OCC=C(C)C)cc(OCC(=O)N[C@@H](CCCCN)C(=O)OC)c3c(=O)c12 | 6.25 (≈ 7.84 µM) | 6.25 (≈ 7.84 µM) | 12.5 (≈ 15.7 µM) | 12.5 (≈ 15.7 µM) | 48.2 | 106.7 | Active | < 20 | –
4 | COC(=O)[C@H](CCCNC(=N)N)NC(=O)COc1cc(OCC(=O)N[C@@H](CCCNC(=N)N)C(=O)OC)c2c(=O)c3c(OCC(=O)N[C@@H](CCCNC(=N)N)C(=O)OC)cc(OCC=C(C)C)cc3oc2c1 | 50 (≈ 49.4 µM) | 50 (≈ 49.4 µM) | 50 (≈ 49.4 µM) | 50 (≈ 49.4 µM) | – | – | – | – | –
5 | CCCCN(CCCC)CCCNC(=O)COc1cc(OCC=C(C)C)cc2oc3cc(OCC=C(C)C)cc(OCC(=O)NCCCN(CCCC)CCCC)c3c(=O)c12 | 6.25 (≈ 7.36 µM) | 3.13 (≈ 3.69 µM) | 3.13 (≈ 3.69 µM) | 3.13 (≈ 3.69 µM) | – | – | – | – | –
6 | COC(=O)[C@H](CCCNC(=N)N)NC(=O)COc1cc(OC/C=C(\C)CCC=C(C)C)cc2oc3cc(OC/C=C(\C)CCC=C(C)C)cc(OCC(=O)N[C@@H](CCCNC(=N)N)C(=O)OC)c3c(=O)c12 | > 50 | > 50 | 25 (≈ 25.3 µM) | 50 (≈ 50.5 µM) | – | – | – | – | –
7 | C[C@H]1COc2c(N3CCN(C)CC3)c(F)cc3c(=O)c(C(=O)O)cn1c23.C[C@H]1COc2c(N3CCN(C)CC3)c(F)cc3c(=O)c(C(=O)O)cn1c23.O [LEVOFLOXACIN] | – | – | – | – | – | – | – | – | 99.2
8 | CCN(CC)CCCNC(=O)COc1cc(OCC=C(C)C)cc2oc3cc(OCC=C(C)C)cc(OCC(=O)NCCCN(CC)CC)c3c(=O)c12 | 25 (≈ 33.9 µM) | 6.25 (≈ 8.48 µM) | 6.25 (≈ 8.48 µM) | 12.5 (≈ 17 µM) | – | – | – | – | –
